Among the data in ChEMBL document CHEMBL4261627, “Design, synthesis and anti-melanogenic effect of cinnamamide derivatives” (Bioorg Med Chem, 2018) are inhibition and Activity values, retold here.

In series [1] the target is T1, Tyrosinase (Mus musculus) (UniProt P11344).
T1 sequence (whole entry): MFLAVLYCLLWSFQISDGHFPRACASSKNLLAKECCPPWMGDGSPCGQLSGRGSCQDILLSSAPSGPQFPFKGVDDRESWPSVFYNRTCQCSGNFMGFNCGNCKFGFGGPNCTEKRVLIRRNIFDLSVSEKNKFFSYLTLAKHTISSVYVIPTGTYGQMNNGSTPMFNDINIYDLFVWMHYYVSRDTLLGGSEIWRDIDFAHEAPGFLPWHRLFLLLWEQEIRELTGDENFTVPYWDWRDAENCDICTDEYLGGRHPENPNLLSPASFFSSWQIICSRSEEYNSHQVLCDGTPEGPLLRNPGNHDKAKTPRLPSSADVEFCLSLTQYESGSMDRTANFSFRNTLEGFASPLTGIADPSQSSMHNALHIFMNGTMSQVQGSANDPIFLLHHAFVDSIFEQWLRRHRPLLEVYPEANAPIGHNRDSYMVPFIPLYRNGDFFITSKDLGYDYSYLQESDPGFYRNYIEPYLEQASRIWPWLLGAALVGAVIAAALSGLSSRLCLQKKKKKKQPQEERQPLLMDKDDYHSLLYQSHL
Kind of series: Inhibition of tyrosinase in alpha-MSH stimulated mouse B16F10 cells using L-dopa as substrate pretreated for 24 hrs followed by substrate addition and measured after 30 mins. In short, it runs like this:
(§1)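 Cells were lysed in pH 6.8 phosphate buffer with 0.1 mM PMSF and 1% Triton X-100, frozen at −80 °C, and spun. Supernatant (80 µL) was incubated with 20 µL of 10 mM L-dopa at 37 °C for 30 min and read at 500 nm. Triplicate.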

The subject of series [2] is B16-F10. Kind of series: Antimelanogenic activity in mouse B16F10 cells assessed as inhibition of alpha-MSH-stimulated melanin synthesis at 10 uM measured after 24 hrs. Format: functional, cell-based. In short, it runs like this: (§2)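 B16F10 cells were seeded at 5x10^4 cells/well and grown 24 h at 37 °C in 5% CO2. […] After PBS washes, melanin was dissolved in 1 N NaOH and read as absorbance at 405 nm. Triplicate, mean ± SEM.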

The subject of series [3] is B16-F10. Kind of series: Antimelanogenic activity in mouse B16F10 cells assessed as inhibition of alpha-MSH-stimulated melanin synthesis at 25 uM measured after 24 hrs. Format: functional. As to conditions: B16-F10, 24 h. In short, it runs like this:
as §2

Series [4] has as its system B16-F10. Kind of series: Cytotoxicity against mouse B16F10 cells up to 25 uM after 24 hrs by WST8 assay. Format: cell-based. As to conditions: b16-f10, 24 h. Put shortly:
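B16F10 cells (from DMEM/10% FBS culture) were seeded at 1x10^4 cells/well and held 24 h at 37 °C, 5% CO2. Compound (0, 5, 10, 25 µM) was added for a further 24 h. WST-8 reagent was then applied for 30 min to 2 h at 37 °C and OD read at 450 nm. Viability expressed as % of control; triplicate.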

Series [5] is described as follows: Antioxidant activity assessed as DPPH-radical scavenging activity at 1 mM incubated for 30 mins under dark condition. Format: functional. Put shortly: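 DPPH (0.2 mM in methanol, 180 µL) was mixed with 20 µL of compound from a 10 mM DMSO stock, giving 1 mM final. The mix was kept in the dark for 30 min and read at 517 nm, with L-ascorbic acid as reference. % scavenging = (Ac−As)/Ac × 100 against untreated control. Triplicate, mean ± SD.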

Series [6] has as its target T1, Tyrosinase (Mus musculus). The series is described as follows: Inhibition of tyrosinase in alpha-MSH stimulated mouse B16F10 cells at 10 uM using L-dopa as substrate pretreated for 24 hrs followed by substrate addition and measured after 30 mins. Put shortly: as §1
Series [7] addresses T1, Tyrosinase (Mus musculus). As to conditions: 400 uM.

For `O=C(/C=C/c1ccc(O)cc1O)N1CCCC1`, the inhibition entry in series [1] was “Dose-dependent effect”; in series [2] it was “Dose-dependent effect”; in series [5], 22.3%; in series [6], 38.3%. For the same compound, the inhibition at 25 µM in series [3] turned out to be 78.3%. In addition, the Activity result in series [4] is listed as “Non-Toxic”.

For `O=C(/C=C/c1ccc(O)c(O)c1)N1CCCC1`, the inhibition in series [5] came to 83.2%.

In the case of `OC[C@H]1O[C@@H](Oc2ccc(O)cc2)[C@H](O)[C@@H](O)[C@@H]1O`, the inhibition in series [7] worked out at 51.7%.

As for `O=C(/C=C/c1ccc(O)cc1O)N1CCCCC1`, the results for the inhibition entry in series [2], in series [5] and in series [6] were “Dose-dependent effect”, 30.7% and 23.3%, respectively. In addition, in series [3], the inhibition at 25 µM was found to be 61.8%. Moreover, in series [4], the Activity entry is “Non-Toxic”.

As to `O=C(/C=C/c1ccc(O)c(O)c1)N1CCCCC1`, the inhibition in series [5] was determined as 82.8%.

For the compound `COc1cc(/C=C/C(=O)N2CCCCC2)ccc1O`, the inhibition result in series [1] is “Dose-dependent effect”; in series [2], “Dose-dependent effect”; in series [5], 80.7%; in series [6], 44%. In addition, the inhibition at 25 µM in series [3] came to 72.7%. Further, in series [4], the Activity entry is reported as “Non-Toxic”.

As to `COc1ccc(/C=C/C(=O)N2CCCC2)cc1O`, the inhibition in series [5] worked out at 34.2%.

For the compound `COc1cc(/C=C/C(=O)N2CCCC2)ccc1O`, the inhibition in series [5] came out at 82.1%.

Consider `COc1ccc(/C=C/C(=O)N2CCCCC2)cc1O`, for which the inhibition in series [5] was 37.6%.

In the case of `O=C1O[C@H]([C@@H](O)CO)C(O)=C1O`, the inhibition in series [5] amounted to 84.6%.

Regarding `O=C(/C=C/c1ccc(O)cc1)N1CCCC1`, in series [5], the inhibition turned out to be 3.51%.

Consider `O=C(/C=C/c1ccc(O)cc1)N1CCCCC1`, for which, in series [5], the inhibition came out at 0.91%.

In the case of `O=c1cc(CO)occ1O` [KOJIC ACID], the inhibition at 25 µM in series [3] is 37.6%.
